This is an account of results in ChEMBL document CHEMBL1126653, “Structure-function studies of amphiphilic antibacterial peptides” (1993).

For orientation: MIC means the lowest concentration found to suppress growth.

In brackets after ≈: the same amount, converted by molar mass. Peptide text beside a SMILES is read from it.

The nature of assay [1]: Hemolytic activity towards human erythrocytes is evaluated for magainin 2 at peptide concentration of 50 µg/mL. It is filed as functional. Summed up:
(§1)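 Washed human erythrocytes from healthy volunteers (3 mL packed cells, PBS pH 7.4 washes, diluted to 20 mL) exposed to peptide in PBS at 25-200 µg/mL, 30 min at 37 °C; supernatant absorbance at 576 nm after centrifugation; 0.1% Triton X-100 taken as 100% hemolysis; duplicates.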

The nature of assay [2]: Hemolytic activity towards human erythrocytes is evaluated for magainin 2 at peptide concentration of 100 µg/mL. It is filed as functional. A digest of the protocol: as §1
Assay [3] relates to Enterobacter cloacae. The assay is described as follows: Compound tested for the antimicrobial activity against Enterobacter cloacae ROS. It is filed as functional. Summed up:
(§2)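 MIC by microbroth dilution in Tryptic Soy Broth; inoculum 5×10^5 CFU/mL; plates incubated 18-20 h at 37 °C; assay pH approximately 7.4.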

Another assay concerns Escherichia coli. The assay is described as follows: Compound tested for in vitro susceptibility against ATCC strain 25922 of Escherichia coli. The following applies: ATCC25922. It is filed as functional. A digest of the protocol: (§3)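 Microbroth dilution in Tryptic Soy Broth; inoculum 5×10^5 CFU/mL; plates incubated at 37 °C for 18-20 h; value reported as minimal inhibitory concentration (µg/mL).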

Another assay concerns Shigella flexneri. Put plainly: Compound tested for the antimicrobial activity against Shigella flexneri. It is filed as functional. Summed up: as §2
Assay [4] has as its system Salmonella enterica subsp. enterica serovar Anatum. Put plainly: Compound tested for the antimicrobial activity against S. a natum. It is filed as functional, salmoneila anatum. Summed up: as §3
A short description of assay [5]: Hemolytic activity towards human erythrocytes is evaluated for magainin 2 at peptide concentration of 25 ug/mL. It is filed as functional. A digest of the protocol:
as §1

In assay [6] the test system is Acinetobacter calcoaceticus subsp. anitratus. Put plainly: Compound tested for the antimicrobial activity against Acinetobacter anitratus. It is filed as functional, aeinetobacter anitrotap. Summed up: as §2
Assay [7] is described as follows: Hemolytic activity towards human erythrocytes is evaluated for magainin 2 at peptide concentration of 200 µg/mL. It is filed as functional. Summed up:
as §1

For the next assay, the system named is Staphylococcus aureus. The assay is described as follows: Compound tested for in vitro susceptibility against ATCC strain 29213 of Staphylococcus aureus. It is filed as functional. A digest of the protocol: as §3
The test system of another assay is Proteus mirabilis. The assay is described as follows: Compound tested for the antimicrobial activity against Proteus mirabilis. It is filed as functional. A digest of the protocol: as §3
For a further assay, the system named is Klebsiella pneumoniae. Put plainly: Compound tested for the antimicrobial activity against Klebsiella pneumoniae. It is filed as functional. A digest of the protocol: as §2
Assay [8] relates to Enterobacter cloacae. The assay is described as follows: Compound tested for the antimicrobial activity against Enterobacter cloacae. It is filed as functional. Summed up:
as §3

The next assay relates to Pseudomonas aeruginosa. Put plainly: Compound tested for in vitro susceptibility against ATCC strain 27853 of Pseudomonas aeruginosa. It is filed as functional. The following applies: ATCC 27853. Summed up:
as §3

Take `CC(C)C[C@H](NC(=O)[C@H](Cc1c[nH]cn1)NC(=O)[C@H](CC(C)C)NC(=O)[C@H](Cc1c[nH]c2ccccc12)NC(=O)[C@H](Cc1c[nH]cn1)NC(=O)[C@H](Cc1c[nH]cn1)NC(=O)[C@H](C)NC(=O)[C@H](Cc1c[nH]c2ccccc12)NC(=O)[C@H](Cc1c[nH]cn1)NC(=O)[C@H](Cc1c[nH]cn1)NC(=O)[C@H](Cc1c[nH]c2ccccc12)NC(=O)[C@H](CC(C)C)NC(=O)[C@@H](N)Cc1c[nH]cn1)C(=O)N[C@@H](Cc1c[nH]c2ccccc12)C(=O)N[C@@H](Cc1c[nH]cn1)C(=O)N[C@@H](C)C(=O)N[C@@H](Cc1c[nH]c2ccccc12)C(=O)O` (H-HLWHHWAHHWLHLWHAW-OH): the Hemolysis in assay [1], in assay [2], in assay [5] and in [7] was 0% in each case. In addition, the minimum inhibitory concentration (MIC) in the assay on Enterobacter cloacae [3] is 50 µg/mL (≈ 20.9 µM); in the assay with Escherichia coli, 25 µg/mL (≈ 10.5 µM); against Shigella flexneri, 12.5 µg/mL (≈ 5.23 µM); in [4], more than 100 µg/mL; in assay [6], less than 0.39 µg/mL; against Staphylococcus aureus it was 50 µg/mL (≈ 20.9 µM). Moreover, the MIC is more than 100 µg/mL with Proteus mirabilis, more than 100 µg/mL against Klebsiella pneumoniae, less than 0.39 µg/mL in the assay with Enterobacter cloacae [8] and 12.5 µg/mL (≈ 5.23 µM) in the assay on Pseudomonas aeruginosa.

With `CC(C)C[C@H](NC(=O)[C@H](CCCCN)NC(=O)[C@H](CCCCN)NC(=O)[C@H](Cc1c[nH]c2ccccc12)NC(=O)[C@H](CCCCN)NC(=O)[C@H](CCCCN)NC(=O)[C@H](CCCCN)NC(=O)[C@H](C)NC(=O)[C@H](CCCCN)NC(=O)[C@H](CCCCN)NC(=O)[C@H](Cc1c[nH]c2ccccc12)NC(=O)[C@H](C)NC(=O)[C@@H](N)CCCCN)C(=O)N[C@@H](C)C(=O)N[C@@H](CCCCN)C(=O)N[C@@H](CCCCN)C(=O)N[C@@H](Cc1c[nH]c2ccccc12)C(=O)O` (H-KAWKKAKKKWKKLAKKW-OH), the results for the MIC with Escherichia coli, in the assay on Staphylococcus aureus and in the assay on Pseudomonas aeruginosa were 200 µg/mL (≈ 91.5 µM), 200 µg/mL (≈ 91.5 µM) and more than 200 µg/mL, respectively.

With `CC(C)C[C@H](NC(=O)[C@H](CCCCN)NC(=O)[C@H](CCCCN)NC(=O)[C@H](CC(C)C)NC(=O)[C@H](CC(C)C)NC(=O)[C@H](CCCCN)NC(=O)[C@H](CC(C)C)NC(=O)[C@H](CC(C)C)NC(=O)[C@H](CCCCN)NC(=O)[C@@H](N)CCCCN)C(=O)O` (H-KKLLKLLKKL-OH), the MIC in the assay with Escherichia coli, against Staphylococcus aureus and against Pseudomonas aeruginosa was more than 200 µg/mL throughout.

Take `NCCCC[C@H](NC(=O)[C@H](CCCCN)NC(=O)[C@H](Cc1c[nH]c2ccccc12)NC(=O)[C@H](Cc1c[nH]c2ccccc12)NC(=O)[C@H](CCCCN)NC(=O)[C@H](Cc1c[nH]c2ccccc12)NC(=O)[C@H](Cc1c[nH]c2ccccc12)NC(=O)[C@H](CCCCN)NC(=O)[C@@H](N)CCCCN)C(=O)N[C@@H](Cc1c[nH]c2ccccc12)C(=O)O` (H-KKWWKWWKKW-OH): the minimal inhibitory concentration (MIC) against Escherichia coli was 50 µg/mL (≈ 31.4 µM); against Staphylococcus aureus, 12.5 µg/mL (≈ 7.86 µM); in the assay with Pseudomonas aeruginosa, 50 µg/mL (≈ 31.4 µM).
